Experimental data from different studies.
Lines come from different studies, so protocols differ.
Antigen peptide transporter 1/Antigen peptide transporter 2: Antigen peptide transporter 1/Antigen peptide transporter 2 (Homo sapiens, UniProt Q03518+Q03519)
KCNH2: Voltage-gated inwardly rectifying potassium channel KCNH2 (KCNH2, Homo sapiens, UniProt Q12809)
PDE4D: 3',5'-cyclic-AMP phosphodiesterase 4D (PDE4D, Homo sapiens, UniProt Q08499)
CDK7 with cyclin H: Cyclin-dependent kinase 7, with cyclin H (CDK7, Homo sapiens, UniProt P50613)
TEAD4: Transcriptional enhancer factor TEF-3 (TEAD4, Homo sapiens, UniProt Q15561)

Compound	target	assay	test system	setting	IC50
CC[C@H](C)[C@H](NC(=O)[C@H](CCCNC(=N)N)NC(=O)CN)C(=O)N[C@@H](CC(=O)O)C(=O)N[C@@H](CCCCN)C(=O)N1CCC[C@H]1C(=O)N[C@H](C(=O)N[C@@H](CC(C)C)C(=O)N[C@@H](C)C(=O)O)[C@@H](C)CC	Antigen peptide transporter 1/Antigen peptide transporter 2	ligand displacement			5400 nM
CN1[C@@H](CC(=O)c2ccccc2)CCC[C@H]1C[C@H](O)c1ccccc1	KCNH2	ligand displacement	HEK293	1 h, pH 7.4, cell membranes	1500 nM
COc1cc(C(=O)NS(=O)(=O)c2ccccc2C)ccc1Cc1cn(C)c2ccc(NC(=O)OC3CCCC3)cc12	PDE4D	enzyme activity, inhibitor, radiometric			5380 nM
COc1c(-c2ccc3c(c2)OCO3)oc2c(ccc3occc32)c1=O	CDK7 with cyclin H	enzyme activity, inhibitor, ADP detection			> 50000 nM
CCCCCCCCCCCCCC(=O)O[C@@H]1[C@@H](C)[C@@]2(O)[C@@H](C=C(CO)C[C@]3(O)C(=O)C(C)=C[C@@H]23)[C@@H]2C(C)(C)[C@]12OC(C)=O	Proteinase-activated receptor 2 (F2RL1, Homo sapiens, UniProt P55085)	calcium signal, antagonist			5.89 nM
CC[C@H](C)[C@H](NC(=O)[C@@H](NC(=O)[C@H](CC(N)=O)NC(=O)[C@H](CCCCN)NC(=O)[C@@H]1CCCN1C(=O)[C@H](CC(N)=O)NC(=O)[C@H](CCSC)NC(=O)[C@@H](NC(=O)[C@H](C)NC(=O)[C@H](CC(N)=O)NC(=O)[C@H](Cc1ccccc1)NC(=O)[C@H](CC(C)C)NC(=O)[C@H](C)NC(=O)[C@H](CCC(=O)O)NC(=O)[C@H](CC(C)C)NC(=O)[C@H](CC(=O)O)NC(=O)[C@@H](NC(=O)[C@H](CCC(=O)O)NC(=O)[C@H](CO)NC(C)=O)[C@@H](C)O)C(C)C)[C@@H](C)O)C(=O)N[C@H](C(=O)N1CCC[C@H]1C(=O)N1CCC[C@H]1C(=O)N[C@@H](CO)C(=O)N[C@H](C(=O)N1CCC[C@H]1C(=O)N[C@@H](CCSC)C(=O)N[C@@H](CCCNC(=N)N)C(=O)N[C@@H](CC(C)C)C(=O)N[C@@H](CCCNC(=N)N)C(=O)N[C@@H](CCCCN)C(=O)N[C@@H](CC(C)C)C(=O)N1CCC[C@H]1C(=O)N[C@@H](CC(=O)O)C(=O)N[C@@H](CO)C(=O)N[C@@H](Cc1ccccc1)C(=O)N[C@@H](Cc1ccccc1)C(=O)N[C@H](C(=O)N1CCC[C@H]1C(=O)N1CCC[C@H]1C(N)=O)[C@@H](C)O)C(C)C)C(C)C	TEAD4	protein-protein interaction, inhibitor, TR-FRET			64 nM
C[C@H]1COCCN1c1nc(NCc2cccnc2C(F)(F)F)c2cccnc2n1	KCNH2	ion current, inhibitor			> 33300 nM
O=c1c2ccccc2[nH]c(=S)n1-c1ccccc1	Prothrombin (F2, Homo sapiens, UniProt P00734)	enzyme activity, inhibitor			92400 nM
CC(C)C[C@H](NC(=O)[C@H](CCC(=O)O)NC(=O)[C@@H](NC(=O)[C@H](CO)NC(=O)[C@H](CCCCN)NC(=O)[C@H](CCC(N)=O)NC(=O)[C@H](Cc1ccc(O)cc1)NC(=O)[C@H](C)NC(=O)[C@@H](N)CCCNC(=N)N)[C@@H](C)O)C(=O)O	Antigen peptide transporter 1/Antigen peptide transporter 2	ligand displacement			400 nM
CCc1c(C)nc(-c2ccc(Cl)s2)nc1Nc1ccc(CC(=O)O)cc1	3',5'-cyclic-AMP phosphodiesterase 4D (PDE4D, Homo sapiens, UniProt Q08499, S190D/S715A/S717A)	enzyme activity, inhibitor, fluorescence			1570 nM
CC(C)[C@H](NC(=O)[C@H](C)N)C(=O)N[C@@H](C)C(=O)N[C@@H](C)C(=O)N[C@@H](C)C(=O)N[C@@H](C)C(=O)N[C@@H](C)C(=O)N[C@@H](C)C(=O)N[C@@H](C)C(=O)N[C@@H](CCCCN)C(=O)O	Antigen peptide transporter 1/Antigen peptide transporter 2	ligand displacement			9400 nM
CC(C)c1cccc(=O)c(O)c1	eno (Escherichia coli, UniProt P0A6P9)	enzyme activity, inhibitor, absorbance			8000 to 11000 nM
O=c1cc(-c2ccccc2)oc2c1ccc1occc12	CDK7 with cyclin H	enzyme activity, inhibitor, ADP detection			4800 nM
CC(C)C[C@H](NC(=O)[C@H](C)NC(=O)[C@H](C)NC(=O)[C@H](C)NC(=O)[C@H](C)NC(=O)[C@H](C)NC(=O)[C@H](C)NC(=O)[C@H](CCCNC(=N)N)NC(=O)[C@H](C)N)C(=O)O	Antigen peptide transporter 1/Antigen peptide transporter 2	ligand displacement			900 nM
CSCC[C@H](NC(=O)[C@H](CCCNC(=N)N)NC(=O)[C@H](CCSC)NC(=O)[C@@H]1CCCN1C(=O)[C@H](CC(C)C)NC(=O)[C@H](CO)NC(=O)[C@H](C)NC(=O)[C@@H]1CCCN1C(=O)[C@@H](NC(=O)[C@H](CC(N)=O)NC(=O)[C@H](CO)NC(=O)[C@H](CO)NC(=O)[C@H](CCCCN)NC(=O)[C@@H]1CCCN1C(=O)[C@H](CC(N)=O)NC(=O)[C@H](CCSC)NC(=O)[C@@H](NC(=O)[C@H](CO)NC(=O)[C@H](CC(N)=O)NC(=O)[C@H](Cc1ccccc1)NC(=O)[C@H](CC(C)C)NC(=O)[C@H](CC(C)C)NC(=O)[C@H](CCC(=O)O)NC(=O)[C@H](CC(C)C)NC(=O)[C@H](CC(=O)O)NC(=O)[C@@H](NC(=O)[C@H](CCC(N)=O)NC(=O)[C@H](CO)NC(C)=O)[C@@H](C)O)C(C)C)C(C)C)C(=O)N[C@@H](CCCNC(=N)N)C(=O)N[C@@H](CC(N)=O)C(=O)N[C@@H](CC(C)C)C(=O)N1CCC[C@H]1C(=O)N[C@@H](CC(=O)O)C(=O)N[C@@H](CO)C(=O)N[C@@H](Cc1ccccc1)C(=O)N[C@@H](Cc1ccccc1)C(=O)N[C@@H](CCCCN)C(=O)N1CCC[C@H]1C(=O)N1CCC[C@H]1C(N)=O	TEAD4	protein-protein interaction, inhibitor, TR-FRET			65 nM
CCCCOc1ccc(C(=O)CCN2CCCCC2)cc1	PDE4D	enzyme activity, inhibitor, radiometric			11300 nM
CC(C)C[C@H](NC(=O)[C@H](CCC(=O)O)NC(=O)[C@@H](NC(=O)[C@H](CO)NC(=O)[C@H](CCCCN)NC(=O)[C@H](CCC(N)=O)NC(=O)[C@H](Cc1ccc(O)cc1)NC(=O)[C@@H](N)CCCNC(=N)N)[C@@H](C)O)C(=O)O	Antigen peptide transporter 1/Antigen peptide transporter 2	ligand displacement			100000 nM
CN1[C@@H](CCc2ccccc2)CCC[C@H]1CCc1ccccc1	KCNH2	ligand displacement	HEK293	1 h, pH 7.4, cell membranes	238 nM
CC(NC(C)(C)C)C(=O)c1cccc(Cl)c1 (centres unmarked)	Sodium-dependent dopamine transporter (Slc6a3, Rattus norvegicus, UniProt P23977)	transporter uptake, inhibitor, radiometric			305 nM
CC[C@H](C)[C@H](NC(=O)[C@H](CCCNC(=N)N)NC(=O)CN)C(=O)N[C@@H](CC(=O)O)C(=O)N[C@@H](CCCCN)C(=O)N1CCC[C@H]1C(=O)N[C@H](C(=O)N[C@@H](CC(C)C)C(=O)N[C@@H](CCCCN)C(=O)O)[C@@H](C)CC	Antigen peptide transporter 1/Antigen peptide transporter 2	ligand displacement			2700 nM
